Measured values pooled from the literature.
Lines come from different studies, so protocols differ.
Target: Serine/threonine-protein kinase 32B (STK32B, Homo sapiens, UniProt Q9NY57)

SMILES | effect on | method | tested at | remaining binding [%]
O=C(NCC1CCOCC1)c1n[nH]cc1NC(=O)c1c(F)cccc1F | binding | competition with immobilised ligand | 1 µM | 77
CCC(=O)N[C@H]1CC[C@@H](C(=O)N(C)c2ccc(-c3nc4ccccc4o3)cc2)C1 | cell-free assay | competition with immobilised ligand | 1 µM | 98
COc1cnc(Nc2cccc(S(N)(=O)=O)c2)nc1N1CCN(c2ccccc2)C(=O)C1 | binding | competition with immobilised ligand | 1 µM | 90
c1cnn2ncc(-c3ccnc(N4CCC45COC5)n3)c2c1 | binding |  | 1 µM | 93
O=C(c1ccc(Nc2ncc(Cl)c(-c3cc4ccccc4s3)n2)cc1)N1CCC(N2CCCC2)CC1 | binding | competition with immobilised ligand | 1 µM | 100
O=C1NC(c2ccccn2)Sc2ccccc21 (centres unmarked) | cell-free assay | competition with immobilised ligand | 1 µM | 100
CN(C)c1nccc(-c2cnn3ncccc23)n1 | binding |  | 1 µM | 100
c1cncc(-c2cccc(Nc3nccc(NC4CCCCC4)n3)c2)c1 | binding | competition with immobilised ligand | 10 µM | 100
FC(F)(F)c1ccc2c(c1)nc(-c1cccnc1)n2C1CC1 | cell-free assay | competition with immobilised ligand | 1 µM | 100
N[C@H]1CCN(c2nccc(-c3cnn4ncccc34)n2)C1 | binding |  | 1 µM | 100
CO[C@@H](C)c1c(Nc2ccc([C@H](N(C)C(=O)C3CCS(=O)(=O)CC3)C(F)(F)F)cc2)cnc2cc(Cl)nn12 | cell-free assay | competition with immobilised ligand | 1 µM | 89
CCN1CCN(Cc2ccc(C(=O)Nc3ccc(C)c(Oc4ccc5c(c4)CC(=O)N5)c3)cc2C(F)(F)F)CC1 | binding | competition with immobilised ligand | 1 µM | 92
FC(F)(F)Oc1cccc(-c2cnc3ccc(-c4ccncc4)nn23)c1 | binding | competition with immobilised ligand | 5 µM | 97
Cc1cnn2ncc(-c3ccnc(N(C)C)n3)c2c1 | binding |  | 1 µM | 100
C[C@H](c1cccc(C#N)c1)n1cc(Cl)cc(C(N)=O)c1=N | cell-free assay | competition with immobilised ligand | 1 µM | 100
O=C(NCCCN1CCOCC1)c1ccc(Nc2ncc(Cl)c(-c3ccc(Cl)s3)n2)cc1 | binding | competition with immobilised ligand | 1 µM | 100
F[C@@H]1CCN(c2nccc(-c3cnn4ncccc34)n2)C1 | binding |  | 1 µM | 100
CNC(=O)c1ccc(Nc2ncc(C(F)(F)F)c(NCc3nccnc3N(C)S(C)(=O)=O)n2)cc1 | cell-free assay | competition with immobilised ligand | 0.1 µM | 97
C[C@@H]1CCN(c2nccc(-c3cnn4ncccc34)n2)C1 | binding |  | 1 µM | 89
Cc1cnc(Nc2ccc(C(=O)N3CCC(N4CCCC4)CC3)cc2)nc1-c1cc2ccccc2s1 | binding | competition with immobilised ligand | 1 µM | 100
